Calls of active or inactive are those of the source. The rule behind the calls is not given here.
Legend:
[1] = tested on: Aorta; test: Vasodilating activity in Sprague-Dawley rat aortic rings assessed as reduction in phenylephrine-induced contractions; type: functional, tissue-based
Method in brief: (§1)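 Thoracic aorta rings (4 mm) from male SD rats (250-300 g, chloral hydrate anesthesia), cleaned of fat and connective tissue and held at 2 g resting force in Krebs' solution. After KCl response, washout and 30 min re-equilibration, rings got L-cysteine (1 µM final, 10 min), then phenylephrine contraction (2 µM final). Cumulative concentration–response curve at 10^-9–10^-6 M final gave EC50. DMSO ≤0.1%.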

[2] = tested on: Aorta; test: Vasodilating activity in Sprague-Dawley rat aortic rings assessed as reduction in phenylephrine-induced contractions relative to control; type: functional; method in brief: as §1
[3] = tested on: Aorta; test: Vasodilating activity in Sprague-Dawley rat aortic rings assessed as reduction in phenylephrine-induced contractions in presence of L-cysteine and TRPV1 antagonist capsazepine; type: functional, tissue-based
Method in brief: (§2)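 SD rat aortic rings were prepared as for the standard ring assay and randomly grouped. They were preincubated 10 min with L-cysteine (1 µM final) alone or with HC030031 (10 µM), capsazepine (10 µM), both, or CGRP(8-37) (10 µM, in water), all final. Phenylephrine contraction (2 µM final) preceded a cumulative concentration–response curve at 10^-9–10^-6 M final. Mean, n = 5.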

[4] = tested on: Aorta; test: Vasodilating activity in Sprague-Dawley rat aortic rings assessed as reduction in phenylephrine-induced contractions in presence of L-cysteine and TRPA1 antagonist HC030031; type: functional, tissue-based; method in brief: as §2
[5] = tested on: Aorta; test: Vasodilating activity in Sprague-Dawley rat aortic rings assessed as reduction in phenylephrine-induced contractions in presence of L-cysteine and CGRP receptor antagonist CGRP(8 to 37); type: functional, tissue-based; method in brief: as §2
[6] = tested on: Rattus norvegicus; test: Antihypertensive activity in carotid cannulated Sprague-Dawley rat assessed as reduction in systolic arterial pressure at 20 to 40 mg/kg, ip measured within 2 hrs relative to rutaecarpine; type: functional, organism-based
Method in brief: (§3)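 Male SD rats (250-300 g) under sodium pentobarbital (40 mg/kg, 10 mg/kg supplements), kept at 37°C and tracheotomized. The right carotid artery was cannulated to a pressure transducer. Once pressure was stable, compounds suspended in sodium carboxymethyl cellulose were given i.p. at 20 or 40 mg/kg. Arterial pressure was recorded continuously for 2 h to derive its decrease.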

[7] = tested on: Rattus norvegicus; test: Antihypertensive activity in carotid cannulated Sprague-Dawley rat assessed as reduction in diastolic arterial pressure at 20 to 40 mg/kg, ip measured within 2 hrs relative to rutaecarpine; type: functional, organism-based; method in brief: as §3
[8] = tested on: Rattus norvegicus; test: Increase in CGRP level in Sprague-Dawley rat blood at 20 to 40 mg/kg, ip by ELISA; type: functional, organism-based
Method in brief: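 Rat serum CGRP was quantified with a commercial CGRP ELISA kit per the manufacturer. Optical density was read at 450 nm and concentrations were expressed as pg/mL.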

[9] = tested on: Aorta; test: Vasodilating activity in Sprague-Dawley rat aortic rings assessed as reduction in phenylephrine-induced contractions at 1:1 ratio of test compound to furoxan; type: functional, tissue-based
[10] = tested on: Aorta; test: Vasodilating activity in Sprague-Dawley rat aortic rings assessed as reduction in phenylephrine-induced contractions at 1:1 ratio of test compound to furoxan relative to control; type: functional

Compound	EC50 [1] [nM]	Emax [2] [%]	other results
O=c1c2cc(OCCOCCOCCNCc3c(-c4ccsc4)no[n+]3[O-])ccc2nc2n1CCc1c-2[nH]c2ccccc12	30.7	73.6	–
O=c1c2cc(OCCOCCOCCNCc3c(-c4cccc(F)c4)no[n+]3[O-])ccc2nc2n1CCc1c-2[nH]c2ccccc12	158	77.3	–
O=c1c2cc(OCCOCCOCCNCc3c(-c4ccccc4)no[n+]3[O-])ccc2nc2n1CCc1c-2[nH]c2ccccc12	774	54.6	–
O=c1c2cc(OCCOCCOCCNCc3c(-c4cccc5ccccc45)no[n+]3[O-])ccc2nc2n1CCc1c-2[nH]c2ccccc12	1410	45.3	–
CCOc1ccccc1-c1no[n+]([O-])c1CNCCOCCOCCOc1ccc2nc3n(c(=O)c2c1)CCc1c-3[nH]c2ccccc12	116	69.9	–
O=c1c2cc(OCCOCCOCCNCc3c(-c4ccoc4)no[n+]3[O-])ccc2nc2n1CCc1c-2[nH]c2ccccc12	22500	30.6	–
O=c1c2cc(OCc3c(-c4ccccc4)no[n+]3[O-])ccc2nc2n1CCc1c-2[nH]c2ccccc12	13.1	85.2	Activity [3]: inactive; Activity [4]: inactive; Activity [5]: inactive; Activity [6]: Active; Activity [7]: Active; Activity [8]: inactive
O=c1c2ccccc2nc2n1CCc1c-2n(CCOCCOCCNCc2c(-c3ccccc3)no[n+]2[O-])c2ccccc12	2040	43.2	–
O=c1c2ccccc2nc2n1CCc1c-2[nH]c2ccc(OCCOCCOCCNCc3c(-c4ccccc4)no[n+]3[O-])cc12	112	64.2	–
CC(C)c1ccc(-c2no[n+]([O-])c2CNCCOCCOCCOc2ccc3nc4n(c(=O)c3c2)CCc2c-4[nH]c3ccccc23)cc1	2590	40.9	–
O=c1c2cc(OCCOCCNCc3c(-c4ccccc4)no[n+]3[O-])ccc2nc2n1CCc1c-2[nH]c2ccccc12	15.2	81.4	–
O=c1c2ccccc2nc2n1CCc1c-2[nH]c2ccccc12 [RUTAECARPINE]	156	66.3	EC50 [9]: 29.7 nM; Emax [10]: 75.3%; Activity [8]: inactive

From ChEMBL document CHEMBL4340513, “Dual-targeting Rutaecarpine-NO donor hybrids as novel anti-hypertensive agents by promoting release of CGRP” (Eur J Med Chem, 2019)
